The record followed here is ChEMBL document CHEMBL1269010, “Phenolic bis-styrylbenzenes as β-amyloid binding ligands and free radical scavengers” (J Med Chem, 2010).

The source made the active and inactive calls. The calls are words filed in the database; no cut-off is given here. Where only a bound is given, the exact number is not on record here.

Assay [1] can be described thus: Binding affinity to aggregated amyloid beta (1 to 40) by fluorescence titration analysis.
Assay [2] is filed under the species Mus musculus. Description: Binding affinity to beta-amyloid plaque in APP/PS1 transgenic mouse brain assessed as signal-to-noise ratio after 30 mins by DAPI staining. Format: tissue-based. In outline:
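Eleven-month-old APP/PS1 mice (Tg2576 × PS1 M146L 6.1) perfusion-fixed with 4% paraformaldehyde; cryosections 10 μm, three per concentration. Stained 30 min with 50 μM compound in 9:1 PBS/EtOH, then washed in 75% EtOH, 95% EtOH and xylene. Imaged through a DAPI filter; S/N taken from five plaque versus five background regions across three plaques per section.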

In assay [3] the test system is Radical scavenging activity. Description: Antioxidant activity assessed as DPPH radical scavenging activity by spectrophotometric analysis. Type of assay: functional. The gist of the method:
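DPPH (100 μM) in MeOH mixed with test compound from 0 nM to 5 mM; compounds came from ~15 mM DMSO stocks diluted in MeOH. Loss of absorbance at 517 nm read on a plate reader. Each concentration run in triplicate; IC50 taken from a sigmoidal dose-response fit.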
(In general: Loss of DPPH colour is used to gauge radical scavenging.)

Assay [4] has as its system Mus musculus. Description: In vivo binding affinity to beta-amyloid plaque in PDAPP transgenic mouse hippocampus CA1 region at 50 mg/kg, ip after 48 hrs. Type of assay: functional, organism-based. Also noted: dose 50 mg/kg. In outline: (§1)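 Ten-month-old PDAPP mice given a single 50 mg/kg ip dose, vehicle 10% DMSO/PBS, with vehicle-only animals as control. Perfused with 4% PFA at 48 h; brain sections postfixed in 4% PFA for 5 min and mounted. CA1 and dentate gyrus plaques imaged by fluorescence microscopy at 10× and 40×.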

The test system of assay [5] is Mus musculus. Description: In vivo binding affinity to beta-amyloid plaque in mouse hippocampus dentate gyrus region at 50 mg/kg, ip after 48 hrs. Type of assay: functional, organism-based. Also noted: dose 50 mg/kg.
The target of assay [6] is Amyloid-beta precursor protein (Homo sapiens) (UniProt P05067). Description: Binding affinity to beta-amyloid plaque in normal human brain after 30 mins by fluorescence microscopy. Type of assay: tissue-based. The gist of the method:
(§2)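 Frozen sections (10 μm) of human AD brain and age-matched control brain. Stained 30 min with 50 μM compound in 9:1 PBS/EtOH, washed in 75% EtOH, 95% EtOH and xylene, then fluorescence-imaged through a DAPI filter.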

Assay [7] deals with Mus musculus. Description: In vivo binding affinity to beta-amyloid plaque in PDAPP transgenic mouse hippocampus dentate gyrus region at 50 mg/kg, ip after 48 hrs. Type of assay: functional, organism-based. Further details: dose 50 mg/kg. In outline:
as §1

Assay [8] concerns the target Amyloid-beta precursor protein (Homo sapiens) (UniProt P05067). Description: Binding affinity to beta-amyloid plaque in brain of patient with Alzheimer's disease after 30 mins by fluorescence microscopy. Type of assay: tissue-based. In outline:
as §2

Sequence of Amyloid-beta precursor protein (Homo sapiens) (P05067 whole entry): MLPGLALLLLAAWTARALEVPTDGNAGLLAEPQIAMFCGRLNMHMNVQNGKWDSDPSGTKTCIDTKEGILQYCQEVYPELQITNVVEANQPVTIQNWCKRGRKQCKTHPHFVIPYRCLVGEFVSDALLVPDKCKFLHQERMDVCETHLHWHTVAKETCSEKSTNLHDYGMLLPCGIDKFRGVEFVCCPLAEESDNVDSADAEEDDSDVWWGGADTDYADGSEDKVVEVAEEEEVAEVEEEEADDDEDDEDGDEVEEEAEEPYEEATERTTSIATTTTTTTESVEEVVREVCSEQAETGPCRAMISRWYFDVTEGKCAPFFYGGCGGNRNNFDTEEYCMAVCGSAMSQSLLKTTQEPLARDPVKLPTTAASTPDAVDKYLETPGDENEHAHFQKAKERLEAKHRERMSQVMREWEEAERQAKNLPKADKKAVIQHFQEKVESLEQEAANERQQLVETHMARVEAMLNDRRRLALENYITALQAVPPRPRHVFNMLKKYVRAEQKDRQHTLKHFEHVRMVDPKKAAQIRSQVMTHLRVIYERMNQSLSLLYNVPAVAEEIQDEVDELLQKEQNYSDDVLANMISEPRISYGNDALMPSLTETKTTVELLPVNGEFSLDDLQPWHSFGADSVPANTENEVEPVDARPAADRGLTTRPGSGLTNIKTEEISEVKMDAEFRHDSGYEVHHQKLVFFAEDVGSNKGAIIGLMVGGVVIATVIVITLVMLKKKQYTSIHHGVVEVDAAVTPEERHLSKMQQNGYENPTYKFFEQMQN

Take `Oc1ccc(/C=C/c2ccc(/C=C/c3cccc(O)c3)cc2)cc1`: the Kd (as a rule, the constant that tells how readily two partners part at equilibrium) in assay [1] worked out at 3.5 µM. In addition, the Ratio in the assay listed under Mus musculus [2] turned out to be 9. In assay [3], the half-inhibitory concentration (IC50) – broadly, the point on the concentration scale where inhibition reaches its midpoint – was 3.5 µM.
Consider `Oc1ccc(/C=C/c2ccc(/C=C/c3ccccc3)cc2)cc1`, for which, in assay [1], the affinity, expressed as Kd, was 0.16 µM. In the assay filed under Mus musculus [2], the Ratio was 8.1. In addition, the IC50 in assay [3] stood at 5.6 µM.
In turn, `Oc1ccc(/C=C/c2ccc(O)cc2)cc1` [TRANS-4,4'-DIHYDROXYSTILBENE] had a Kd in assay [1] of 9.2 µM. Besides, in the assay listed under Mus musculus [2], the Ratio stood at 5.2. Besides, in assay [3], the IC50 was determined as 1.8 µM.
Consider `Oc1ccc(/C=C/c2ccc(/C=C/c3ccc(O)cc3)cc2)cc1`, for which the outcome (in the assay on Mus musculus [4]; in the assay with Mus musculus [7]; in assay [8]) was Active. Besides, the dissociation constant (Kd) in assay [1] was determined as 0.0095 µM. Further, the result (with Mus musculus [5]; in assay [6]) was inactive. Also, in the assay listed under Mus musculus [2], the Ratio is 14. For the same molecule, in assay [3], the IC50 came out at 3.1 µM.
Regarding `Oc1ccc(/C=C/c2ccccc2/C=C/c2ccc(O)cc2)cc1`, binding in assay [1] was characterised by a dissociation constant (Kd) of 6.3 µM. Besides, in the assay listed under Mus musculus [2], the Ratio turned out to be 5.1. Moreover, the concentration for half-maximal inhibition (IC50) in assay [3] was found to be 4 µM.
For the molecule `Oc1ccc(/C=C/c2cccc(/C=C/c3ccc(O)cc3)c2)cc1`, in assay [1], the equilibrium dissociation constant (Kd) was 2.5 µM. The Ratio in the assay filed under Mus musculus [2] worked out at 3.1. Also, the half-maximal inhibitory concentration (IC50) in assay [3] is 3.4 µM.
`O=c1c(O)c(-c2ccc(O)c(O)c2)oc2cc(O)cc(O)c12` [QUERCETIN]: the concentration for half-maximal inhibition (IC50) in assay [3] was found to be 1.3 µM.
In the case of `Oc1cc(O)cc(/C=C/c2ccc(/C=C/c3cc(O)cc(O)c3)cc2)c1`, the outcome (in the assay on Mus musculus [4]; in the assay with Mus musculus [7]; in assay [8]) was Active. This molecule displayed a dissociation constant Kd in assay [1] of 0.16 µM. Besides, the result (with Mus musculus [5]; in assay [6]) was inactive. The Ratio in the assay filed under Mus musculus [2] was determined as 9.6. Moreover, in assay [3], the IC50 is 5.1 µM.
On to `Oc1ccc(/C=C/c2cc(O)cc(O)c2)cc1` [RESVERATROL], for which the half-inhibitory concentration (IC50) in assay [3] is 62 µM.
Consider `Oc1cccc(/C=C/c2ccc(/C=C/c3cccc(O)c3)cc2)c1`, for which the outcome (in the assay on Mus musculus [4]; in the assay on Mus musculus [7]; in assay [8]) was Active. In assay [1], this molecule gave an equilibrium dissociation constant (Kd) of 0.0053 µM. Further, the result (in the assay with Mus musculus [5]; in assay [6]) was inactive. The Ratio in the assay filed under Mus musculus [2] is 9.6. For the same molecule, the 50% inhibitory concentration (IC50) in assay [3] is over 100 µM.
`Oc1ccc(C#Cc2ccc(C#Cc3ccc(O)cc3)cc2)cc1` displayed a Kd in assay [1] of 0.054 µM. Also, the Ratio in the assay listed under Mus musculus [2] came to 5.9. In assay [3], the half-inhibitory concentration (IC50) was found to be 45 µM.
`Oc1ccc(/C=C/c2ccc(/C=C/c3cc(O)cc(O)c3)cc2)cc1` showed an equilibrium dissociation constant (Kd) in assay [1] of 0.19 µM. Also, the Ratio in the assay filed under Mus musculus [2] was found to be 3.8. Besides, the IC50 in assay [3] stood at 4.5 µM.
The molecule `Oc1cccc(/C=C/c2ccc(/C=C/c3ccc(O)c(O)c3)cc2)c1` had a Kd in assay [1] of 0.2 µM. Further, the Ratio in the assay filed under Mus musculus [2] was determined as 5.6. For the same molecule, the IC50 in assay [3] came to 9.1 µM.
`Oc1ccccc1/C=C/c1ccc(/C=C/c2ccccc2O)cc1` showed a Kd in assay [1] of 0.8 µM. In the assay listed under Mus musculus [2], the Ratio was 11. In assay [3], the concentration for half-maximal inhibition (IC50) worked out at 4 µM.
For the molecule `Oc1ccc(/C=C/c2ccc(/C=C/c3ccc(O)c(O)c3)cc2)cc1`, the Kd in assay [1] worked out at 0.26 µM. For the same molecule, in the assay filed under Mus musculus [2], the Ratio was found to be 9.1. Besides, in assay [3], the half-maximal inhibitory concentration (IC50) is over 100 µM.
